The record followed here is PubChem BioAssay AID504829 (Southern Research Specialized Biocontainment Screening …, 2011).

Structures are written as SMILES.

The assay concerns HEp-2 RSV CPE, time of addition, CellTiter-Glo viability. Kind of assay: HEp-2 viability after RSV infection, timed dosing – cell-based, time of addition, mechanism study for RSV inhibitor project (AID 504829). To be noted: at 25 µM, stronger effect = higher value. In short, it runs like this: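 System: HEp-2 human cell line, virus-infected | Doses: 25 µM single dose, 0.5% DMSO | Times: 6-day incubation at 37 °C after infection | Signal: ATP-based luminescence with CellTiter-Glo reagent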

Where [1] appears, read: measured here: added 1 h before infection.
[2] abbreviates: measured here: added 1 h post infection.
Setting [3] is: measured here: added 7 h post infection.
The mark [4] stands for this setting: measured here: added 21 h post infection.
Where [5] appears, read: measured here: added 24 h post infection.

On to `Cc1ccc(C)c(NC(=O)[C@@H]2CCCN2S(=O)(=O)c2cccc3cccnc23)c1`, for which the viability (protection from CPE) was 91.4%. Also, the viability under setting [1] came out at 91.6%. The viability under setting [2] was found to be 61.7%. This compound had a viability under setting [3] of 49.6%. In addition, the viability under setting [4] is 35.1%. The viability under setting [5] came to 27.7%.

Regarding `COc1ccc(C)c(NC(=O)[C@@H]2CCCN2S(=O)(=O)c2cccc3cccnc23)c1`, the viability (protection from CPE) is 81.8%. Further, the viability under setting [1] stood at 90.4%. The viability under setting [2] was 63.3%. Under setting [3], the viability came to 52.1%. The viability under setting [4] was 34.3%. For the same compound, the viability under setting [5] was found to be 24.8%.

Take `Cc1ccc(NC(=O)[C@@H]2CCCN2S(=O)(=O)c2cccc3cccnc23)c(C)c1`: the viability (protection from CPE) is 77.1%. Further, the viability under setting [1] is 87.5%. Besides, the viability under setting [2] turned out to be 56%. Moreover, under setting [3], the viability turned out to be 51.8%. This compound showed a viability under setting [4] of 29%. Under setting [5], the viability was determined as 23.1%.

By viability is commonly meant a per cent measure of how many cells are alive, often set against a control.
